# Active and inactive are the calls of the source. No cut-off for these calls is given here.
# What was measured:
# [1] = test system: Saccharomyces cerevisiae; test: Antifungal activity against Saccharomyces cerevisiae by bioautographic agar overlay method; type: functional
# How it was run: (§1)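 Nutrient agar inoculated with the pure microbial culture was poured over the plates, which were incubated appropriately. Bacterial or fungal growth inhibition was scored by bioautography.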
# [2] = test system: Staphylococcus aureus; test: Antibacterial activity against Staphylococcus aureus at 100 ug/mL by bioautographic agar overlay method; type: functional, organism-based
# [3] = test system: Bacillus subtilis; test: Antibacterial activity against Bacillus subtilis at 100 ug/mL by bioautographic agar overlay method; type: functional, organism-based
# [4] = test system: Candida albicans; test: Antifungal activity against Candida albicans at 100 ug/mL by bioautographic agar overlay method; type: functional, organism-based
# [5] = test system: Escherichia coli; test: Antibacterial activity against Escherichia coli by bioautographic agar overlay method; type: functional; how it was run: as §1
# [6] = test system: Bacillus subtilis; test: Antibacterial activity against Bacillus subtilis by bioautographic agar overlay method; type: functional; how it was run: as §1
# [7] = test system: Staphylococcus aureus; test: Antibacterial activity against Staphylococcus aureus by bioautographic agar overlay method; type: functional; how it was run: as §1
# [8] = test system: Candida albicans; test: Antifungal activity against Candida albicans by bioautographic agar overlay method
# [9] = test system: Pseudomonas aeruginosa; test: Antibacterial activity against Pseudomonas aeruginosa by bioautographic agar overlay method; type: functional; how it was run: as §1
Compound,MIC [1] [µg/mL],MIC [5] [µg/mL],MIC [6] [µg/mL],MIC [7] [µg/mL],MIC [8] [µg/mL],MIC [9] [µg/mL],Activity [2],Activity [3],Activity [4]
Cc1ccc(C2(c3ccc(C)cc3)C(=O)N(C3CCCCC3)C23C(=O)N(C)c2ccccc23)cc1 (stereo unspecified),,100,,,,,inactive,inactive,inactive
O=C(N[C@H](CO)[C@H](O)c1ccc([N+](=O)[O-])cc1)C(Cl)Cl [CHLORAMPHENICOL],,0.1,0.1,0.1,,,,,
Cc1ccc(C2(c3ccc(C)cc3)C(=O)N(C(C)c3ccccc3)C23C(=O)N(C)c2ccccc23)cc1 (stereo unspecified),,,,,,,inactive,inactive,inactive
Clc1ccc(COC(Cn2ccnc2)c2ccc(Cl)cc2Cl)c(Cl)c1 (stereo unspecified) [MICONAZOLE],0.1,,,,0.1,,,,
CN1C(=O)C2(c3ccccc31)N(C1CCCCC1)C(=O)C2(c1ccccc1)c1ccccc1 (stereo unspecified),,100,,,,,inactive,inactive,inactive
CC(c1ccccc1)N1C(=O)C(c2ccccc2)(c2ccccc2)C12C(=O)N(C)c1ccccc12 (stereo unspecified),,,,,,,inactive,inactive,inactive
Cc1ccc(C2(c3ccc(C)cc3)C(=O)N(C(c3ccccc3)c3ccccc3)C23C(=O)N(C)c2ccccc23)cc1 (stereo unspecified),100,,,,,,inactive,inactive,inactive
CN1C(=O)C2(c3ccccc31)N(C(c1ccccc1)c1ccccc1)C(=O)C2(c1ccccc1)c1ccccc1 (stereo unspecified),10,,,,,,inactive,inactive,inactive

# The next lines start with results.
MIC [1] [µg/mL],MIC [5] [µg/mL],MIC [6] [µg/mL],MIC [7] [µg/mL],MIC [8] [µg/mL],MIC [9] [µg/mL],Compound,Activity [2],Activity [3],Activity [4]
50,,,,,,COc1ccc(C2(c3ccc(OC)cc3)C(=O)N(C(C)C)C23C(=O)N(C)c2ccccc23)cc1 (stereo unspecified),inactive,inactive,inactive
50,50,,,,,COc1ccc(C2(c3ccc(OC)cc3)C(=O)N(C(c3ccccc3)c3ccccc3)C23C(=O)N(C)c2ccccc23)cc1 (stereo unspecified),inactive,inactive,inactive
50,10,,,,50,Cc1ccc(C2(c3ccc(C)cc3)C(=O)N(C(C)C)C23C(=O)N(C)c2ccccc23)cc1 (stereo unspecified),inactive,inactive,inactive
50,,,,,,CC(C)N1C(=O)C(c2ccccc2)(c2ccccc2)C12C(=O)N(C)c1ccccc12 (stereo unspecified),inactive,inactive,inactive
